Reference: ChEMBL document CHEMBL3797175, “Discovery of 6-(difluoro(6-(4-fluorophenyl)-[1,2,4]triazolo[4,3-b][1,2,4]triazin-3-yl)methyl)quinoline as a highly potent and selective c-Met inhibitor” (Eur J Med Chem, 2016)
Active and inactive are the calls of the source. The calls are words filed in the database; no cut-off is given here.

Assays:
[1] = molecular target: T1, Hepatocyte growth factor receptor (Homo sapiens, UniProt P08581); assay: Inhibition of c-Met in human MKN45 cells assessed as reduction in AKT phosphorylation at Serine 473 at 10 nM after 1 hr by Western blot analysis; assay type: cell-based; conditions: MKN-45
T1 sequence (P08581 whole entry): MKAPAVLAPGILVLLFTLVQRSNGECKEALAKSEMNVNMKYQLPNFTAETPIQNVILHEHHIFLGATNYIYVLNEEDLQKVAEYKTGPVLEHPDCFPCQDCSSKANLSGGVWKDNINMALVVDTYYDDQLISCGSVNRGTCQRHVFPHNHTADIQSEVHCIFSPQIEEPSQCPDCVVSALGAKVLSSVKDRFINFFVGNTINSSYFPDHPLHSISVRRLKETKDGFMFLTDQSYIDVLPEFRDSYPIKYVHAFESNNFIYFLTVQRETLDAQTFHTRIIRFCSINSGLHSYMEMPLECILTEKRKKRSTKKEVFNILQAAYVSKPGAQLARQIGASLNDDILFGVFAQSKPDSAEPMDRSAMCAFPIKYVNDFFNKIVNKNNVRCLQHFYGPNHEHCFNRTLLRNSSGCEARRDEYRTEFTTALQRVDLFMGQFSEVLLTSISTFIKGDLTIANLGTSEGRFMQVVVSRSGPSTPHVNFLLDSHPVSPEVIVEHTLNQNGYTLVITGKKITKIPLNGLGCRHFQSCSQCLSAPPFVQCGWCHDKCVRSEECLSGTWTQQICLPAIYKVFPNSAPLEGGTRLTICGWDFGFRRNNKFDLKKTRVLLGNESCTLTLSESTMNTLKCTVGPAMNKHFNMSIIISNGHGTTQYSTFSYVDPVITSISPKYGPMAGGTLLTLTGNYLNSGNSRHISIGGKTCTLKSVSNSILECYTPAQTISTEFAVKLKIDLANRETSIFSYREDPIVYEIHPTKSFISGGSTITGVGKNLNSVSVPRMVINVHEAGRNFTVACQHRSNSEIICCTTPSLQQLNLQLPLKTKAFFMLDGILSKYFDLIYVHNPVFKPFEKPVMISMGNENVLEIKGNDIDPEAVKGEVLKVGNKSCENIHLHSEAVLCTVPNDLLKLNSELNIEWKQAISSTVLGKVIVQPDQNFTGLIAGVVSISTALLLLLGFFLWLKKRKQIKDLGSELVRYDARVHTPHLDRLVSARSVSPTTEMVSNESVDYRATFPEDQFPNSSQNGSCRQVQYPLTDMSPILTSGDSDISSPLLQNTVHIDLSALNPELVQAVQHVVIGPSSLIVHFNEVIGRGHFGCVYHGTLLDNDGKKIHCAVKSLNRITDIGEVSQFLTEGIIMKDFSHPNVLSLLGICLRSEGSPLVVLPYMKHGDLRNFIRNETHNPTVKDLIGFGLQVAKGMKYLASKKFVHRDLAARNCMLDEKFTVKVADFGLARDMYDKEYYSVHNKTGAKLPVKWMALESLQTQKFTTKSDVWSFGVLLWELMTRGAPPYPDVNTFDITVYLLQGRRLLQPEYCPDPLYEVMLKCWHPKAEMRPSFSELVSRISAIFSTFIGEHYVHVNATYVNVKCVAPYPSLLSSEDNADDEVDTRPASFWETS
Outline: (§1)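 EBC-1 or MKN45 cells treated with compound 1 h at 37 °C without HGF, then lysed in 1× SDS sample buffer. Lysates run on 10% SDS-PAGE and transferred to nitrocellulose. Probed with antibodies to c-Met, phospho-c-Met, phospho-ERK1/2, phospho-AKT, AKT and GAPDH, then HRP secondary. ECL detection.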

[2] = Selectivity ratio of IC50 for human 786-0 cells to IC50 for mouse BAF3 cells expressing TPR-MET; assay type: ADME, cell-based
Outline: (§2)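 Both IC50s in each ratio come from one proliferation assay. Cells were seeded and exposed the next day to a range of concentrations for 72 h, then read by SRB or MTT. IC50s were fitted by four-parameter concentration–response, with each concentration at least in triplicate and at least 2 experiments. BaF3/TPR-Met is murine pre-B BaF3 transfected with TPR-MET and puromycin-selected.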

[3] = molecular target: Ephrin type-A receptor 2 (Homo sapiens) (UniProt P29317); assay: Inhibition of recombinant EPHA2 (unknown origin) using poly (Glu, Tyr) 4:1 as substrate at 1000 nM incubated for 60 mins by ELISA relative to control
Sequence of Ephrin type-A receptor 2 (Homo sapiens) (P29317 whole entry): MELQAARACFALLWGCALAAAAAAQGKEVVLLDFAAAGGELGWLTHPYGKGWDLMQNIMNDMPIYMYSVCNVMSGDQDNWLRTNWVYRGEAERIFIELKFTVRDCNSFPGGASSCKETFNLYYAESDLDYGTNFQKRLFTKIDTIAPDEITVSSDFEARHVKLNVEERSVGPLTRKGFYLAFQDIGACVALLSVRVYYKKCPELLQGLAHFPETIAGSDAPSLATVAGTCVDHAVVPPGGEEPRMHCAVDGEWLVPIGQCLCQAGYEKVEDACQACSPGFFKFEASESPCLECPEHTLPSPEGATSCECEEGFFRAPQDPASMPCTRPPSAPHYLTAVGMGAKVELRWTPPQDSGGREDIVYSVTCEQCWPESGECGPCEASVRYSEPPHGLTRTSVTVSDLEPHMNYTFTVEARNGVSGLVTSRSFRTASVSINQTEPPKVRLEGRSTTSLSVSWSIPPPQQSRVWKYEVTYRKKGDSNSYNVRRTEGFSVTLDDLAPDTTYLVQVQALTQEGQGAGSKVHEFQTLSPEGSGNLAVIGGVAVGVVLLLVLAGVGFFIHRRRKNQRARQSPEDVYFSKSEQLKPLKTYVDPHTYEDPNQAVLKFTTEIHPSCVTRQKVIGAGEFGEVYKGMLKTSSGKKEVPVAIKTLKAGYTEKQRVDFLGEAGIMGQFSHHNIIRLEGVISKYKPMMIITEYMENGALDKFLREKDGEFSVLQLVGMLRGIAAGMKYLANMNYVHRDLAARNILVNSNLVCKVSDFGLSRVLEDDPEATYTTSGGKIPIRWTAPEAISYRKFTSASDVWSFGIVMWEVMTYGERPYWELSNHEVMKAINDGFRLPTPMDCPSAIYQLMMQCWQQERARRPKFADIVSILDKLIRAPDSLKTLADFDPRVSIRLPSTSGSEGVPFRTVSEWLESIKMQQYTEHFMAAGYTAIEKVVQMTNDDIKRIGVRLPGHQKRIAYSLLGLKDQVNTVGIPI
Outline: (§3)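 Recombinant tyrosine kinases assayed on wells precoated with poly(Glu,Tyr)4:1 (20 µg/mL). ATP 10 µmol/L in HEPES pH 7.4 buffer with MgCl2, MnCl2, Na3VO4 and DTT; compound in 1% DMSO, 1% DMSO as control. Reaction 60 min at 37 °C. Phosphotyrosine detected with PY99 and HRP anti-mouse, o-phenylenediamine, A490. Inhibition % relative to control; two experiments.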

[4] = Selectivity ratio of IC50 for human NCI-H292 cells to IC50 for human MKN45 cells; assay type: ADME, cell-based; outline: as §2
[5] = Antiproliferative activity against human SNU16 cells after 72 hrs by SRB or MTT assay; assay type: functional, cell-based; conditions: SNU-16, 72 h
Outline: (§4)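 Cells seeded, exposed next day to a range of concentrations for 72 h. Growth read by sulforhodamine B or MTT. IC50 from four-parameter concentration-response fit. Each concentration tested at least in triplicate, with at least 2 experiments.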

[6] = Volume of distribution at steady state in Sprague-Dawley rat at 2 mg/kg, iv administered as single dose; assay type: ADME, organism-based; conditions: in vivo, read-out: Vdss
Outline: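 Male Sprague-Dawley rats (n=3), single dose. IV 2 mg/kg in 1% DMA/9% Cremophor/90% saline; PO 10 mg/kg in 0.5% CMC-Na. For one compound, IV 10 mg/kg in DMSO/Tween 80/PEG40 and PO 10 mg/kg in 10% DMSO/5% Tween 80/85% saline.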

NCI-H661 = assay: Antiproliferative activity against human NCI-H661 cells after 72 hrs by SRB or MTT assay; assay type: functional, cell-based; conditions: NCI-H661, 72 h; outline: as §4
[7] = molecular target: T1, Hepatocyte growth factor receptor; assay: Inhibition of c-Met in human EBC1 cells assessed as reduction in ERK phosphorylation at Threonine 202 at 10 nM after 1 hr by Western blot analysis; assay type: cell-based; outline: as §1
[8] = Selectivity ratio of IC50 for human 786-0 cells to IC50 for human EBC1 cells; assay type: ADME, cell-based; outline: as §2
[9] = Selectivity ratio of IC50 for human SNU16 cells to IC50 for human MKN45 cells; assay type: ADME, cell-based; conditions: snu-16
786-0 = assay: Antiproliferative activity against human 786-0 cells after 72 hrs by SRB or MTT assay; assay type: functional, cell-based; conditions: 786-0, 72 h; outline: as §4
[10] = molecular target: T1, Hepatocyte growth factor receptor; assay: Inhibition of c-Met in HGF stimulated human U87MG cells assessed as reduction in ERK phosphorylation at Tyrosine 204 at 10 nM after 1 hr by Western blot analysis; assay type: cell-based; conditions: U-87MG ATCC
Outline: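 U87MG cells serum-starved 24 h, pretreated with compound 1 h at 37 °C, then stimulated with HGF (100 ng/mL) for 15 min. Lysed in 1× SDS sample buffer, resolved by 10% SDS-PAGE and blotted to nitrocellulose. Probed for phospho-c-Met, phospho-ERK1/2, phospho-AKT and totals, with GAPDH as loading control. ECL detection.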

[11] = molecular target: Receptor-type tyrosine-protein kinase FLT3 (Homo sapiens) (UniProt P36888); assay: Inhibition of recombinant FLT3 (unknown origin) using poly (Glu, Tyr) 4:1 as substrate at 1000 nM incubated for 60 mins by ELISA relative to control; outline: as §3
Sequence of Receptor-type tyrosine-protein kinase FLT3 (Homo sapiens) (P36888 whole entry): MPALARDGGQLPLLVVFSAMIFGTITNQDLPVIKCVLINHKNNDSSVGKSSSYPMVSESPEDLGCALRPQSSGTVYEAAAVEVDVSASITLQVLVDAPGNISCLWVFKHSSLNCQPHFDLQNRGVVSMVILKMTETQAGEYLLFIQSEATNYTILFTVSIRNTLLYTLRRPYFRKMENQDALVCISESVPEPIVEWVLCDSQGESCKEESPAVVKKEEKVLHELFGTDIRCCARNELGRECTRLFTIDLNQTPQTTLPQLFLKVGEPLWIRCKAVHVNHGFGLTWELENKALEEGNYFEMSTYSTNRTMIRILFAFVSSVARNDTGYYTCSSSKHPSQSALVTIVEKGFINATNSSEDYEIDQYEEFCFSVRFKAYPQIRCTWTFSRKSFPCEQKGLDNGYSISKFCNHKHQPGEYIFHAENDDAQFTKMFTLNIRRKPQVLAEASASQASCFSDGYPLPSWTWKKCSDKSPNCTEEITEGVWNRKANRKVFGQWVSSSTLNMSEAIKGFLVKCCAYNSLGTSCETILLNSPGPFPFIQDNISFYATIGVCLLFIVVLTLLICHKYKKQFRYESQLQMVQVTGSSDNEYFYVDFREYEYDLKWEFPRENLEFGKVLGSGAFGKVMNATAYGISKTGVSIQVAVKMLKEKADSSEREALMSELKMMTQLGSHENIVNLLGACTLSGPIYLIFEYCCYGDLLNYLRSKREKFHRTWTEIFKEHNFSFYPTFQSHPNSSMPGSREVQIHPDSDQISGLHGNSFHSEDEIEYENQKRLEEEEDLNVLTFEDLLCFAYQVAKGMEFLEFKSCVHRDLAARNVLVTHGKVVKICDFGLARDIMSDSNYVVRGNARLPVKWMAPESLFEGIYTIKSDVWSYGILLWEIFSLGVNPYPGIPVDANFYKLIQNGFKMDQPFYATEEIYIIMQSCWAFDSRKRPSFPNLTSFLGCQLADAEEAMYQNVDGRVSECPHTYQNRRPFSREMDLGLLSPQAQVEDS

[12] = molecular target: T1, Hepatocyte growth factor receptor; assay: Inhibition of c-Met phosphorylation at Tyrosine 1234 in human EBC1 cells at 10 nM after 1 hr by Western blot analysis; assay type: cell-based; outline: as §1
[13] = molecular target: Tyrosine-protein kinase receptor UFO (Homo sapiens, UniProt P30530); assay: Inhibition of recombinant AXL (unknown origin) using poly (Glu, Tyr) 4:1 as substrate incubated for 60 mins by ELISA
Sequence of Tyrosine-protein kinase receptor UFO (P30530 whole entry): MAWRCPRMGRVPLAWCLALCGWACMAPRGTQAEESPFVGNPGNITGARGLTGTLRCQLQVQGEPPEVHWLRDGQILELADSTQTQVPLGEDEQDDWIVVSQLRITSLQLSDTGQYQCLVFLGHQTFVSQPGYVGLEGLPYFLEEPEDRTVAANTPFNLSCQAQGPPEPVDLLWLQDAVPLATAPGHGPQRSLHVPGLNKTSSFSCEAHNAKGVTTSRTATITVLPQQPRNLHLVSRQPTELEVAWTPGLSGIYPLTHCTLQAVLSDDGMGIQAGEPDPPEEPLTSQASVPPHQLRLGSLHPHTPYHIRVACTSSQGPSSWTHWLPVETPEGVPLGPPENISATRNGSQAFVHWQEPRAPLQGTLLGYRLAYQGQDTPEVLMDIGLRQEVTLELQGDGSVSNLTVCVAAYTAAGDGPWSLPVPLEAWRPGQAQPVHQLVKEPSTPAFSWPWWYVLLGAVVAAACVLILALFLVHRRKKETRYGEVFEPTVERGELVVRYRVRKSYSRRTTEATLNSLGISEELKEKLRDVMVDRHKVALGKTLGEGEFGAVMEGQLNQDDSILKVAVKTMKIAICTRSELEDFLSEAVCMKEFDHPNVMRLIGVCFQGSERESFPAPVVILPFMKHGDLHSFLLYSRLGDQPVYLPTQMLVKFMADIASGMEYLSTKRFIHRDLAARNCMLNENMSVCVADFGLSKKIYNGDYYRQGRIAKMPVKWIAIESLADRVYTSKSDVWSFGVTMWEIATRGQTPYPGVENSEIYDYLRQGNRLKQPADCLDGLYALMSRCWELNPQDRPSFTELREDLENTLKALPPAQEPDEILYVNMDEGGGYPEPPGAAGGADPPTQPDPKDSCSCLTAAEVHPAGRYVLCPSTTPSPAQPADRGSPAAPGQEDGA

[14] = molecular target: Tyrosine-protein kinase receptor UFO (Homo sapiens) (UniProt P30530); conditions: 1000 nM
Sequence of Tyrosine-protein kinase receptor UFO (Homo sapiens) (P30530 whole entry): as above

[15] = molecular target: T1, Hepatocyte growth factor receptor; assay: Inhibition of c-Met in human MKN45 cells assessed as reduction in ERK phosphorylation at Threonine 202 at 10 nM after 1 hr by Western blot analysis; assay type: cell-based; conditions: MKN-45; outline: as §1
[16] = Selectivity ratio of IC50 for human SNU1 cells to IC50 for human MKN45 cells; assay type: ADME, cell-based; conditions: mkn-45
[17] = Selectivity ratio of IC50 for human U87MG cells to IC50 for human MKN45 cells; assay type: ADME, cell-based; conditions: u-87mg atcc
[18] = Selectivity ratio of IC50 for human PANC1 cells to IC50 for mouse BAF3 cells expressing TPR-MET; assay type: ADME, cell-based
Outline: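 Each cell line was seeded in 96-well plates, then exposed the next day to a range of compound concentrations for 72 h. Growth was read by SRB or MTT assay, and IC50 was fitted by a four-parameter concentration-response curve. Each concentration was run at least in triplicate, in at least 2 experiments. BaF3/TPR-Met are murine pre-B BaF3 cells transfected with TPR-MET cDNA and selected in puromycin.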

[19] = Clearance in Sprague-Dawley rat at 2 mg/kg, iv administered as single dose; assay type: ADME, organism-based; conditions: in vivo
Outline: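 Male Sprague Dawley rats (n=3), single dose. iv 2 mg/kg in 1% DMA/9% Cremophor/90% saline. po 10 mg/kg in 0.5% CMC-Na. Where iv was 10 mg/kg: 10% DMSO/10% Tween 80/80% (40% PEG40); po in that case in 10% DMSO/5% Tween 80/85% saline.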

[20] = Selectivity ratio of IC50 for human NCI-H226 cells to IC50 for mouse BAF3 cells expressing TPR-MET; assay type: ADME, cell-based; outline: as §2
[21] = Selectivity ratio of IC50 for human SNU1 cells to IC50 for mouse BAF3 cells expressing TPR-MET; assay type: ADME, cell-based
[22] = Antiproliferative activity against human SPCA4 cells after 72 hrs by SRB or MTT assay; assay type: functional, cell-based; conditions: SPC-A4, 72 h; outline: as §4
[23] = Antiproliferative activity against human NCI-H3122 cells after 72 hrs by SRB or MTT assay; assay type: functional, cell-based; conditions: NCI-H3122, 72 h; outline: as §4

inhibition [1]: Active | inhibition [3]: 6.1% | Vd [6]: 4.89 L/kg | IC50 (NCI-H661): > 10 µM | inhibition [7]: Active | IC50 (786-0): > 10 µM | inhibition [10]: Active | inhibition [11]: 12.3% | inhibition [12]: Active | IC50 [13]: > 1 µM | inhibition [14]: 36% | inhibition [15]: Active | clearance [19]: 47.2 mL/min/kg
Structure (SMILES): Fc1ccc(-c2cnc3nnc(C(F)(F)c4ccc5ncccc5c4)n3n2)cc1
Ratio IC50 [2]: 10000 | Ratio IC50 [4]: 10000 | IC50 [5]: > 10 µM | Ratio IC50 [8]: 10000 | Ratio IC50 [9]: 10000 | Ratio IC50 [16]: 10000 | Ratio IC50 [17]: 10000 | Ratio IC50 [18]: 10000 | Ratio IC50 [20]: 10000 | Ratio IC50 [21]: 10000 | IC50 [22]: > 10 µM | IC50 [23]: > 10 µM
